pIC50: −log10 of the molar value. Several values for one entry are separate records, joined by “and”; a condition that tells them apart may be missing. Equal values may be shown once.
Legend:
L1210 [1] = experiment: In vitro cytotoxicity in L1210 leukemia resistant to cisplatin; assay type: functional, Mus musculus; details: read-out: ID50 (the source's name)
Procedure, shortened: (§1)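 L1210 murine leukaemia (sensitive, 40–60-fold DDP-resistant, or 30-fold [Pt(R,R-dach)SO4]-resistant) grown in suspension in McCoy's 5A with 5% horse serum and glutamine. Cells at 5 × 10^4/mL exposed 72 h to 0.01–10 μg/mL (final) compound, from DMF stock diluted in saline (≤0.5% DMF) or water for malonates. Cells Coulter-counted; ID50 from % growth inhibition.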

L1210 [2] = experiment: In vitro cytotoxicity in L1210 leukemia sensitive to cisplatin; assay type: functional, Mus musculus; details: read-out: ID50 (the source's name); procedure, shortened: as §1
Mus musculus [3] = experiment: Antitumor activity against L1210 leukemia was determined at 5 mg/kg dose given on 1, 5, 9 days after tumor implantation in mice; assay type: functional, organism-based; set-up: dose 5 mg/kg
Procedure, shortened: (§2)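 Male BDF1 mice (18–20 g) inoculated ip with 10^6 L1210/0 or P388 ascites leukemia cells on day 0. Test compound given ip on days 1, 5 and 9; dosing stopped after two doses if over half of the animals had died by day 9. Deaths recorded over 60 days. %T/C = mean survival of treated mice that died ÷ mean survival of untreated tumour-bearing controls. Long-term survivors also counted.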

Mus musculus [4] = experiment: Antitumor activity against P388 leukemia was determined at 5 mg/kg dose given on 1, 5, 9 days after tumor implantation in mice; assay type: functional, organism-based; set-up: dose 5 mg/kg; procedure, shortened: as §2

Compound: CC(C)(N)CCC(C)(C)N
- pIC50 (L1210 [1]; Mus musculus, L1210): 5.04
- pIC50 (L1210 [1]): 5.26
- pIC50 (L1210 [2]): 5.21 and 6.01

Compound: CISPLATIN
- T/C (Mus musculus [3]): 210%
- T/C (Mus musculus [4]): 170%
